The test system of data set [1] is Human betaherpesvirus 5. Briefly: Antimicrobial activity against Human cytomegalovirus AD169 infected in 1 uM compound pretreated HELF assessed as inhibition of viral replication measured after 6 days post-infection. It counts as functional, organism-based. In outline:
(§1)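 HELF pretreated with ODN 1 h before infection with HCMV AD169 (MOI 1); ODN kept in medium after 2 h adsorption at 37°C. At 6 days p.i., cells plus supernatants sonicated and titrated by plaque assay on HELF; plaques counted microscopically, expressed as PFU/ml (log10) or % of control. IC50/IC90 by linear regression; duplicate wells, three independent experiments, means ± SD.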

The subject of data set [2] is Human betaherpesvirus 5. Briefly: Antimicrobial activity against 0.1 uM compound pretreated Human cytomegalovirus AD169 infected in HELF assessed as reduction in viral titer 37 degC. It counts as functional, organism-based. The method in brief: (§2)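 HCMV AD169 (10^4 PFU) incubated with ODN at 0.1 μM at 4 or 37°C for various times; samples then diluted to bring ODN below an antivirally active level; residual infectivity titrated by plaque assay on HELF. Means ± SD of three independent experiments.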

A short description of data set [3]: Cytotoxicity against HELF assessed as cell viability by MTT assay after 6 days at <=10 uM. The settings on record: human, 144 h. The class given is cell-based. In outline:
(§3)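 HELF exposed to rising ODN concentrations (up to 10 μM) for 6 days; viable cells measured by MTT. CC50 taken as concentration that cuts viability to 50%.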

Data set [4] relates to Human betaherpesvirus 5. The data set is described as follows: Antimicrobial activity against 0.1 uM compound pretreated Human cytomegalovirus AD169 infected in HELF assessed as reduction in viral titer at 4 degC. It counts as functional, organism-based. In outline:
as §2

In data set [5] the test system is Human betaherpesvirus 5. Briefly: Antimicrobial activity against Human cytomegalovirus AD169 infected in compound pretreated HELF assessed as inhibition of viral replication measured after 6 days post-infection. It counts as functional, organism-based. As to conditions: Human betaherpesvirus 5, AD169, HELF. The method in brief: as §1
In data set [6] the test system is Human betaherpesvirus 5. Briefly: Antimicrobial activity against Human cytomegalovirus AD169 infected in 0.1 uM compound pretreated HELF assessed as inhibition of viral replication measured after 6 days post-infection. The class given is functional, organism-based. The method in brief:
as §1

Data set [7] can be described thus: Cytotoxicity against HELF assessed as cell viability after 6 days by MTT assay. It counts as cell-based. As to conditions: human, HELF cells. In outline: as §3
In general terms: Formazan colour is commonly taken as a measure of viable cells.

The source made the active and inactive calls. The rule behind the calls is not given here. Where only a bound is given, the exact number is not on record here.

For orientation: IC50 means the point on the concentration scale where inhibition reaches its midpoint. In general, IC90 refers to the concentration at which the effect reaches the 90% level. What is called CC50 is the concentration that lowers cell viability or growth by half.

As to `Cc1cn([C@H]2C[C@H](OP(O)(=S)OC[C@H]3O[C@@H](n4ccc(N)nc4=O)[C@H](O)[C@@H]3OP(O)(=S)OC[C@H]3O[C@@H](n4cnc5c(=O)[nH]c(N)nc54)[C@H](O)[C@@H]3OP(O)(=S)OC[C@H]3O[C@@H](n4cc(C)c(=O)[nH]c4=O)C[C@@H]3OP(O)(=S)OC[C@H]3O[C@@H](n4ccc(N)nc4=O)[C@H](O)[C@@H]3OP(O)(=S)OC[C@H]3O[C@@H](n4cnc5c(=O)[nH]c(N)nc54)[C@H](O)[C@@H]3OP(O)(=S)OC[C@H]3O[C@@H](n4cc(C)c(=O)[nH]c4=O)C[C@@H]3OP(O)(=S)OC[C@H]3O[C@@H](n4cc(C)c(=O)[nH]c4=O)C[C@@H]3OP(O)(=S)OC[C@H]3O[C@@H](n4cc(C)c(=O)[nH]c4=O)C[C@@H]3OP(O)(=S)OC[C@H]3O[C@@H](n4cc(C)c(=O)[nH]c4=O)C[C@@H]3OP(O)(=S)OC[C@H]3O[C@@H](n4ccc(N)nc4=O)[C@H](O)[C@@H]3OP(O)(=S)OC[C@H]3O[C@@H](n4cnc5c(=O)[nH]c(N)nc54)[C@H](O)[C@@H]3OP(O)(=S)OC[C@H]3O[C@@H](n4cnc5c(=O)[nH]c(N)nc54)[C@H](O)[C@@H]3OP(O)(=S)OC[C@H]3O[C@@H](n4ccc(N)nc4=O)[C@H](O)[C@@H]3OP(O)(=S)OC[C@H]3O[C@@H](n4cnc5c(=O)[nH]c(N)nc54)[C@H](O)[C@@H]3OP(O)(=S)OC[C@H]3O[C@@H](n4ccc(N)nc4=O)[C@H](O)[C@@H]3OP(O)(=S)OC[C@H]3O[C@@H](n4cnc5c(=O)[nH]c(N)nc54)[C@H](O)[C@@H]3OP(O)(=S)OC[C@H]3O[C@@H](n4ccc(N)nc4=O)[C@H](O)[C@@H]3OP(O)(=S)OC[C@H]3O[C@@H](n4cnc5c(=O)[nH]c(N)nc54)[C@H](O)[C@@H]3OP(O)(=S)OC[C@H]3O[C@@H](n4ccc(N)nc4=O)[C@H](O)[C@@H]3OP(O)(=S)OC[C@H]3O[C@@H](n4ccc(N)nc4=O)[C@H](O)[C@@H]3OP(O)(=S)OC[C@H]3O[C@@H](n4cnc5c(=O)[nH]c(N)nc54)[C@H](O)[C@@H]3OP(O)(O)=S)[C@@H](CO)O2)c(=O)[nH]c1=O` (some centres not stated), the inhibition entry with Human betaherpesvirus 5 [1] and with Human betaherpesvirus 5 [6] was “Active” in each case. For the same compound, the inhibition result in the data set on Human betaherpesvirus 5 [2] and in the data set with Human betaherpesvirus 5 [4] was “inactive” each time. In addition, the Activity entry in data set [3] is “Non-toxic”. Also, the concentration for half-maximal inhibition (IC50) in the data set on Human betaherpesvirus 5 [5] is 0.1 µM. Moreover, in the data set with Human betaherpesvirus 5 [5], the IC90 worked out at 3.2 µM. Besides, the CC50 at 144 h in data set [7] was > 10 µM.
On to `Cc1cn([C@H]2C[C@H](OP(=O)(O)O)[C@@H](COP(=O)(O)O[C@H]3C[C@H](n4cc(C)c(=O)[nH]c4=O)O[C@@H]3COP(=O)(O)O[C@H]3[C@@H](O)[C@H](n4cnc5c(=O)[nH]c(N)nc54)O[C@@H]3COP(=O)(O)O[C@H]3[C@@H](O)[C@H](n4ccc(N)nc4=O)O[C@@H]3COP(=O)(O)O[C@H]3C[C@H](n4cc(C)c(=O)[nH]c4=O)O[C@@H]3COP(=O)(O)O[C@H]3[C@@H](O)[C@H](n4cnc5c(=O)[nH]c(N)nc54)O[C@@H]3COP(=O)(O)O[C@H]3C[C@H](n4cc(C)c(=O)[nH]c4=O)O[C@@H]3COP(=O)(O)O[C@H]3C[C@H](n4cc(C)c(=O)[nH]c4=O)O[C@@H]3COP(=O)(O)O[C@H]3C[C@H](n4cc(C)c(=O)[nH]c4=O)O[C@@H]3COP(=O)(O)O[C@H]3C[C@H](n4cc(C)c(=O)[nH]c4=O)O[C@@H]3COP(=O)(O)O[C@H]3[C@@H](O)[C@H](n4cnc5c(=O)[nH]c(N)nc54)O[C@@H]3COP(=O)(O)O[C@H]3[C@@H](O)[C@H](n4ccc(N)nc4=O)O[C@@H]3COP(=O)(O)O[C@H]3C[C@H](n4cc(C)c(=O)[nH]c4=O)O[C@@H]3COP(=O)(O)O[C@H]3[C@@H](O)[C@H](n4cnc5c(=O)[nH]c(N)nc54)O[C@@H]3COP(=O)(O)O[C@H]3C[C@H](n4cc(C)c(=O)[nH]c4=O)O[C@@H]3COP(=O)(O)O[C@H]3C[C@H](n4cc(C)c(=O)[nH]c4=O)O[C@@H]3COP(=O)(O)O[C@H]3C[C@H](n4cc(C)c(=O)[nH]c4=O)O[C@@H]3COP(=O)(O)O[C@H]3C[C@H](n4cc(C)c(=O)[nH]c4=O)O[C@@H]3COP(=O)(O)O[C@H]3[C@@H](O)[C@H](n4cnc5c(=O)[nH]c(N)nc54)O[C@@H]3COP(=O)(O)O[C@H]3[C@@H](O)[C@H](n4ccc(N)nc4=O)O[C@@H]3COP(=O)(O)O[C@H]3C[C@H](n4cc(C)c(=O)[nH]c4=O)O[C@@H]3COP(=O)(O)O[C@H]3[C@@H](O)[C@H](n4cnc5c(=O)[nH]c(N)nc54)O[C@@H]3COP(=O)(O)O[C@H]3[C@@H](O)[C@H](n4ccc(N)nc4=O)O[C@@H]3COP(=O)(O)O[C@H]3C[C@H](n4cc(C)c(=O)[nH]c4=O)O[C@@H]3CO)O2)c(=O)[nH]c1=O`, for which the inhibition result in the data set with Human betaherpesvirus 5 [1] and in the data set with Human betaherpesvirus 5 [6] was “Active” throughout. Further, the inhibition entry with Human betaherpesvirus 5 [2] and with Human betaherpesvirus 5 [4] was “inactive” each time. Moreover, the Activity result in data set [3] is “Non-toxic”. Further, in the data set with Human betaherpesvirus 5 [5], the 50% inhibitory concentration (IC50) was found to be 3.8 µM. For the same compound, in the data set with Human betaherpesvirus 5 [5], the IC90 was > 10 µM. The CC50 at 144 h in data set [7] is > 10 µM.
With `Cc1cn([C@H]2C[C@H](OP(O)(=S)OC[C@H]3O[C@@H](n4cc(C)c(=O)[nH]c4=O)C[C@@H]3OP(O)(O)=S)[C@@H](OOP(O)(=S)O[C@H]3[C@@H](O)[C@H](n4ccc(N)nc4=O)O[C@@H]3COP(O)(=S)O[C@H]3[C@@H](O)[C@H](n4cnc5c(=O)[nH]c(N)nc54)O[C@@H]3COP(O)(=S)O[C@H]3[C@@H](O)[C@H](n4cnc5c(N)ncnc54)O[C@@H]3COP(O)(=S)O[C@H]3[C@@H](O)[C@H](n4cnc5c(=O)[nH]c(N)nc54)O[C@@H]3COP(O)(=S)O[C@H]3C[C@H](n4cc(C)c(=O)[nH]c4=O)O[C@@H]3COP(O)(=S)O[C@H]3[C@@H](O)[C@H](n4ccc(N)nc4=O)O[C@@H]3COP(O)(=S)O[C@H]3[C@@H](O)[C@H](n4ccc(N)nc4=O)O[C@@H]3COP(O)(=S)O[C@H]3C[C@H](n4cc(C)c(=O)[nH]c4=O)O[C@@H]3COP(O)(=S)O[C@H]3C[C@H](n4cc(C)c(=O)[nH]c4=O)O[C@@H]3COP(O)(=S)O[C@H]3[C@@H](O)[C@H](n4ccc(N)nc4=O)O[C@@H]3COP(O)(=S)O[C@H]3[C@@H](O)[C@H](n4cnc5c(=O)[nH]c(N)nc54)O[C@@H]3COP(O)(=S)O[C@H]3[C@@H](O)[C@H](n4cnc5c(N)ncnc54)O[C@@H]3COP(O)(=S)O[C@H]3[C@@H](O)[C@H](n4cnc5c(=O)[nH]c(N)nc54)O[C@@H]3COP(O)(=S)O[C@H]3C[C@H](n4cc(C)c(=O)[nH]c4=O)O[C@@H]3COP(O)(=S)O[C@H]3[C@@H](O)[C@H](n4cnc5c(N)ncnc54)O[C@@H]3COP(O)(=S)O[C@H]3[C@@H](O)[C@H](n4ccc(N)nc4=O)O[C@@H]3COP(O)(=S)O[C@H]3[C@@H](O)[C@H](n4ccc(N)nc4=O)O[C@@H]3COP(O)(=S)O[C@H]3C[C@H](n4cc(C)c(=O)[nH]c4=O)O[C@@H]3CO)O2)c(=O)[nH]c1=O` (some centres not stated), the inhibition entry in the data set with Human betaherpesvirus 5 [1] and in the data set with Human betaherpesvirus 5 [6] was “Active” throughout. The inhibition entry in the data set on Human betaherpesvirus 5 [2] and in the data set with Human betaherpesvirus 5 [4] was “inactive” each time. Also, the Activity result in data set [3] was “Non-toxic”. Further, the IC50 in the data set with Human betaherpesvirus 5 [5] is 0.2 µM. In addition, the 90% effect concentration (IC90) in the data set with Human betaherpesvirus 5 [5] is > 5 µM. In addition, the CC50 at 144 h in data set [7] is > 10 µM.
`Cc1cn([C@H]2C[C@H](OP(=O)(O)OC[C@H]3O[C@@H](n4ccc(N)nc4=O)[C@H](O)[C@@H]3OP(=O)(O)OC[C@H]3O[C@@H](n4cnc5c(=O)[nH]c(N)nc54)[C@H](O)[C@@H]3OP(=O)(O)OC[C@H]3O[C@@H](n4cc(C)c(=O)[nH]c4=O)C[C@@H]3OP(=O)(O)OC[C@H]3O[C@@H](n4ccc(N)nc4=O)[C@H](O)[C@@H]3OP(=O)(O)OC[C@H]3O[C@@H](n4cnc5c(=O)[nH]c(N)nc54)[C@H](O)[C@@H]3OP(=O)(O)OC[C@H]3O[C@@H](n4cnc5c(=O)[nH]c(N)nc54)[C@H](O)[C@@H]3OP(O)(=S)OC[C@H]3O[C@@H](n4cnc5c(=O)[nH]c(N)nc54)[C@H](O)[C@@H]3OP(O)(=S)OC[C@H]3O[C@@H](n4cnc5c(=O)[nH]c(N)nc54)[C@H](O)[C@@H]3OP(O)(=S)OC[C@H]3O[C@@H](n4cnc5c(=O)[nH]c(N)nc54)[C@H](O)[C@@H]3OP(O)(=S)OC[C@H]3O[C@@H](n4cnc5c(=O)[nH]c(N)nc54)[C@H](O)[C@@H]3OP(O)(O)=S)[C@@H](COP(=O)(O)O[C@H]3[C@@H](O)[C@H](n4cnc5c(N)ncnc54)O[C@@H]3COP(=O)(O)O[C@H]3[C@@H](O)[C@H](n4cnc5c(=O)[nH]c(N)nc54)O[C@@H]3COP(=O)(O)O[C@H]3[C@@H](O)[C@H](n4ccc(N)nc4=O)O[C@@H]3COP(=O)(O)O[C@H]3[C@@H](O)[C@H](n4cnc5c(N)ncnc54)O[C@@H]3COP(=O)(O)O[C@H]3[C@@H](O)[C@H](n4cnc5c(=O)[nH]c(N)nc54)O[C@@H]3COP(=O)(O)O[C@H]3[C@@H](O)[C@H](n4cnc5c(=O)[nH]c(N)nc54)O[C@@H]3COP(=O)(O)O[C@H]3[C@@H](O)[C@H](n4cnc5c(=O)[nH]c(N)nc54)O[C@@H]3COP(O)(=S)O[C@H]3[C@@H](O)[C@H](n4cnc5c(=O)[nH]c(N)nc54)O[C@@H]3COP(O)(=S)O[C@H]3[C@@H](O)[C@H](n4cnc5c(=O)[nH]c(N)nc54)O[C@@H]3CO)O2)c(=O)[nH]c1=O` (some centres not stated): the inhibition entry in the data set with Human betaherpesvirus 5 [1] and with Human betaherpesvirus 5 [6] was “Active” in each case. Besides, the inhibition entry in the data set on Human betaherpesvirus 5 [2] and with Human betaherpesvirus 5 [4] was “inactive” throughout. In addition, in data set [3], the Activity entry is listed as “Non-toxic”. The IC50 in the data set on Human betaherpesvirus 5 [5] was found to be 0.14 µM. Moreover, the IC90 in the data set on Human betaherpesvirus 5 [5] was determined as 3.6 µM. Besides, the CC50 at 144 h in data set [7] is > 10 µM.

The values above are taken from ChEMBL document CHEMBL1255259, “Phosphorothioate-modified oligodeoxynucleotides inhibit human cytomegalovirus replication by blocking virus entry” (Antimicrob Agents Chemother, 2008).
